Counter-ions that a name gives are not always drawn.
Assays:
[1] = system: LNCaP; assay: In vitro concentration required to kill 50% of LNCaP human prostate cancer cell line; type: functional, cell-based
In short: (§1)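 Cell-kill assay in culture. LNCaP is a PSA-secreting human prostate cancer line. Colo320 is a PSA-nonsecreting human colorectal carcinoma line, used as the non-PSA control. EC50 is the compound dose that kills 50% of the tumor cells.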

[2] = system: Mus musculus; assay: Maximum nonlethal drug dose administered intraperitoneally to non tumor bearing nude mice; type: functional
In short: (§2)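 Nontumor-bearing nude mice were dosed intraperitoneally once daily for 5 consecutive days. MTD is the maximum dose that could be given on this schedule without lethality. P values are reported.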

[3] = system: T47D; assay: In vitro concentration required to kill 50% of T47D human breast ductal carcinoma cell line; type: functional, cell-based
In short: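 T47D is a PSA-nonsecreting human breast ductal carcinoma line, used as a control for PSA-secreting LNCaP cells. Compounds were tested in cell culture. EC50 is the dose that kills 50% of the tumor cells.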

[4] = system: Mus musculus; assay: Intraperitoneal dose administered to non tumor bearing nude mice; type: functional; in short: as §2
[5] = system: LNCaP; assay: Percent tumor weight reduction after intraperitoneal injection of conjugate dose to nude mice bearing LNCaP tumor xenografts; type: functional, Mus musculus
In short: (§3)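 Nude mice bearing human prostate LNCaP (PSA-secreting) xenografts were given the conjugate intraperitoneally for 5 consecutive days and followed over six weeks. Serum PSA, tumor weight and body weight were measured at study end. Results are percent relative to vehicle-treated controls, with P values.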

[6] = system: COLO 320; assay: In vitro concentration required to kill 50% of COLO 320 human colorectal carcinoma cell line; type: functional, cell-based; in short: as §1
[7] = Percent PSA reduction after intraperitoneal injection of conjugate dose to nude mice bearing LNCaP tumor xenografts; type: functional, Mus musculus; in short: as §3
[8] = system: PSA; assay: Time required for PSA to hydrolyze 50% compound at a molar ratio of 1:100; type: ADME; conditions: PSA (enzyme)
In short: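 Conjugate and purified human PSA were mixed at a 100:1 molar ratio (substrate:enzyme) in 50 mM Tris·HCl and 140 mM NaCl, pH 7.4. Samples were incubated at 37 °C for 0, 30, 60, 120, 180 or 240 min. T1/2 is the time to 50% cleavage.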

CC[C@]1(O)C[C@@H]2CN(CCc3c([nH]c4ccccc34)[C@@](C(=O)OC)(c3cc4c(cc3OC)N(C)C3C45CCN4CC=C[C@](CC)(C45)[C@@H](O)[C@]3(O)C(=O)OC)C2)C1 (some centres not stated)
EC50 [1]: 100 nM | MTD [2]: 0.26 µM/kg | EC50 [3]: 150 nM | Dose [4]: 0.26 µM/kg | Weight reduction [5]: 16% | EC50 [6]: 200 nM | Reduction [7]: 14%

CC[C@]1(O)C[C@@H]2CN(CCc3c([nH]c4ccccc34)[C@@](C(=O)OC)(c3cc4c(cc3OC)N(C)C3C45CCN4CC=C[C@](CC)(C45)[C@@H](OC(=O)CN)[C@]3(O)C(=O)OC)C2)C1 (some centres not stated)
EC50 [1]: 300 nM | EC50 [6]: 1800 nM

CC[C@]1(O)C[C@@H]2CN(CCc3c([nH]c4ccccc34)[C@@](C(=O)OC)(c3cc4c(cc3OC)N(C)C3C45CCN4CC=C[C@](CC)(C45)[C@@H](OC(=O)[C@@H](N)CC(C)C)[C@]3(O)C(=O)OC)C2)C1 (some centres not stated)
EC50 [1]: 4000 nM | EC50 [6]: 6000 nM

CC[C@]1(O)C[C@@H]2CN(CCc3c([nH]c4ccccc34)[C@@](C(=O)OC)(c3cc4c(cc3OC)N(C)C3C45CCN4CC=C[C@](CC)(C45)[C@@H](OC(=O)[C@H](CC(C)C)NC(=O)[C@H](CO)NC(=O)[C@H](CCC(N)=O)NC(=O)C(NC(=O)[C@H](CO)NC(=O)[C@H](CO)NC(=O)[C@H]4CC(O)CN4C(C)=O)C4CCCCC4)[C@]3(O)C(=O)OC)C2)C1.O=C(O)C(F)(F)F (some centres not stated)
EC50 [1]: 40000 nM | half-life [8]: 35 min | EC50 [6]: 87000 nM

CC[C@]1(O)C[C@@H]2CN(CCc3c([nH]c4ccccc34)[C@@](C(=O)OC)(c3cc4c(cc3OC)N(C)[C@H]3[C@@](O)(C(=O)OC)[C@H](OC(C)=O)[C@]5(CC)C=CCN6CC[C@]43[C@@H]65)C2)C1 [VINBLASTINE SULFATE]
EC50 [1]: 500 nM

CC[C@]1(O)C[C@@H]2CN(CCc3c([nH]c4ccccc34)[C@@](C(=O)OC)(c3cc4c(cc3OC)N(C)C3C45CCN4CC=C[C@](CC)(C45)[C@@H](OC(=O)C4CCCN4)[C@]3(O)C(=O)OC)C2)C1.O=C(O)C(F)(F)F (some centres not stated)
EC50 [1]: 1000 nM | MTD [2]: 4.6 µM/kg | EC50 [3]: 1600 nM | Dose [4]: 4.6 µM/kg | Weight reduction [5]: 60% | EC50 [6]: 3000 nM | Reduction [7]: 33%

— ChEMBL document CHEMBL1135593, “Design and synthesis of a pro-drug of vinblastine targeted at treatment of prostate cancer with enhanced efficacy and reduced systemic toxicity” (J Med Chem, 2002)
